Experiment [1] concerns the target Frizzled-1 (Homo sapiens) (UniProt Q9UP38). In words: Induction of GFP-tagged Fzd1 (unknown origin) internalization expressed in human U2OS cells at 12.5 after 6 hrs by confocal microscopic method relative to control. The class given is cell-based. An outline of the steps: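 U2OS cells stably expressing Frizzled1-GFP were exposed to compound for 6 h, fixed and imaged by confocal microscopy. Punctate was scored visually against DMSO control: similar to control = 0, trace = 1, moderate = 3, strong = 5.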

Experiment [2] can be described thus: Inhibition of Wnt3A-stimulated Wnt/beta-catenin pathway in HEK293 cells transfected with p8xTOPFlash, Renilla luciferase plasmid pRL-TK and pLKO.1 after 8 hrs by Dual topflash luciferase reporter gene assay. In kind it is cell-based. The settings on record: Homo sapiens, HEK293, 8 h. An outline of the steps: (§1)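 HEK293 cells stably carrying a TOPFlash luciferase reporter and a Renilla luciferase control were stimulated with Wnt3A-conditioned medium and given DMSO or compound (0.04–10 μM) for 8 h. Wnt3A plus DMSO was set as 100%. IC50 was fit from mean ± SEM, n 3. Percent inhibition at the two highest concentrations was given when no full curve was obtained.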
A general note: Reporter assays use an easily measured gene product as a stand-in for the process of interest.

The species entered for experiment [3] is Homo sapiens. Kind of experiment: Inhibition of Wnt/beta-catenin signaling pathway in human HCT116 cells cytosol lysate harboring beta-catenin mutation assessed as reduction in Axin2 protein expression at 5 uM after 18 hrs by Western blot analysis relative to control. The class given is subcellular. An outline of the steps:
(§2)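 Cells were treated with 5 μM compound in DMSO, or DMSO alone, for 18 h. Cytosolic fraction and whole-cell lysate were immunoblotted for target proteins with β-actin as loading control. Band levels were normalized to β-actin and expressed as percent of the DMSO-treated control.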
For orientation: In western blotting, separated proteins are transferred to a membrane and probed.

For experiment [4], the species on record is Homo sapiens. In words: Inhibition of Wnt/beta-catenin signaling pathway in human HCT116 cells cytosol lysate harboring beta-catenin mutation assessed as reduction in beta-catenin protein expression at 5 uM after 18 hrs by Western blot analysis relative to control. The class given is subcellular. In outline: as §2
Experiment [5] is filed under the species Homo sapiens. In words: Inhibition of Wnt/beta-catenin signaling pathway in human HCT116 whole cell lysate harboring beta-catenin mutation assessed as reduction in c-Myc protein expression at 5 uM after 18 hrs by Western blot analysis relative to control. The class given is subcellular. An outline of the steps: as §2
The species named for experiment [6] is Homo sapiens. In words: Inhibition of Wnt/beta-catenin signaling pathway in human HCT116 whole cell lysate harboring beta-catenin mutation assessed as reduction in survivin protein expression at 5 uM after 18 hrs by Western blot analysis relative to control. The class given is subcellular. In outline:
as §2

For experiment [7], the species on record is Homo sapiens. Kind of experiment: Inhibition of Wnt/beta-catenin signaling pathway in human HCT116 whole cell lysate harboring beta-catenin mutation assessed as reduction in cyclin D1 protein expression at 5 uM after 18 hrs by Western blot analysis relative to control. In kind it is subcellular. An outline of the steps:
as §2

Experiment [8] relates to SW480. Kind of experiment: Inhibition of Wnt/beta-catenin signaling pathway in human SW480 cells cytosol lysate harboring APC mutation assessed as reduction in Axin2 protein expression at 5 uM after 18 hrs by Western blot analysis relative to control. In kind it is subcellular. An outline of the steps:
as §2

Experiment [9] deals with SW480. In words: Inhibition of Wnt/beta-catenin signaling pathway in human SW480 cells cytosol lysate harboring APC mutation assessed as reduction in beta-catenin protein expression at 5 uM after 18 hrs by Western blot analysis relative to control. In kind it is subcellular. In outline: as §2
For experiment [10], the system named is SW480. Kind of experiment: Inhibition of Wnt/beta-catenin signaling pathway in human SW480 whole cell lysate harboring APC mutation assessed as reduction in c-Myc protein expression at 5 uM after 18 hrs by Western blot analysis relative to control. In kind it is subcellular. In outline:
as §2

The subject of experiment [11] is SW480. Kind of experiment: Inhibition of Wnt/beta-catenin signaling pathway in human SW480 whole cell lysate harboring APC mutation assessed as reduction in survivin protein expression at 5 uM after 18 hrs by Western blot analysis relative to control. The class given is subcellular. An outline of the steps:
as §2

Experiment [12] deals with SW480. In words: Inhibition of Wnt/beta-catenin signaling pathway in human SW480 whole cell lysate harboring APC mutation assessed as reduction in cyclin D1 protein expression at 5 uM after 18 hrs by Western blot analysis relative to control. The class given is subcellular. An outline of the steps: as §2
The test system of experiment [13] is HEK293. In words: Inhibition of Wnt3A-stimulated Wnt/beta-catenin pathway in HEK293 cells transfected with p8xTOPFlash, Renilla luciferase plasmid pRL-TK and pLKO.1 assessed as residual activity at 10 uM after 8 hrs by Dual topflash luciferase reporter gene assay relative to control. The class given is cell-based. The settings on record: Homo sapiens. In outline: as §1

For experiment [14], the species on record is Homo sapiens. In words: Inhibition of Wnt/beta-catenin signaling pathway in human HCT116 cells cytosol lysate harboring beta-catenin mutation assessed as reduction in Axin2 protein expression at 5 to 10 uM after 18 hrs by Western blot analysis. In kind it is subcellular.
The species entered for experiment [15] is Homo sapiens. Kind of experiment: Inhibition of Wnt/beta-catenin signaling pathway in human HCT116 cells cytosol lysate harboring beta-catenin mutation assessed as reduction in beta-catenin protein expression at 5 to 10 uM after 18 hrs by Western blot analysis. The class given is subcellular.
The species entered for experiment [16] is Homo sapiens. Kind of experiment: Inhibition of Wnt/beta-catenin signaling pathway in human HCT116 whole cell lysate harboring beta-catenin mutation assessed as reduction in c-Myc protein expression at 5 to 10 uM after 18 hrs by Western blot analysis. The class given is subcellular.
For experiment [17], the species on record is Homo sapiens. Kind of experiment: Inhibition of Wnt/beta-catenin signaling pathway in human HCT116 whole cell lysate harboring beta-catenin mutation assessed as reduction in survivin protein expression at 5 to 10 uM after 18 hrs by Western blot analysis. The class given is subcellular.
For experiment [18], the species on record is Homo sapiens. Kind of experiment: Inhibition of Wnt/beta-catenin signaling pathway in human HCT116 whole cell lysate harboring beta-catenin mutation assessed as reduction in survivin protein expression at 5 to 10 uM after 18 hrs by Western blot analysis.
The test system of experiment [19] is HEK293. Kind of experiment: Inhibition of Wnt3A-stimulated Wnt/beta-catenin pathway in HEK293 cells transfected with p8xTOPFlash, Renilla luciferase plasmid pRL-TK and pLKO.1 at 10 uM after 8 hrs by Dual topflash luciferase reporter gene assay relative to control. In kind it is cell-based. The conditions noted are these: Homo sapiens. In outline:
as §1

Experiment [20] concerns HEK293. Kind of experiment: Inhibition of Wnt3A-stimulated Wnt/beta-catenin pathway in HEK293 cells transfected with p8xTOPFlash, Renilla luciferase plasmid pRL-TK and pLKO.1 at 5 uM after 8 hrs by Dual topflash luciferase reporter gene assay relative to control. In kind it is cell-based. The conditions noted are these: Homo sapiens. In outline: as §1

Calls of active or inactive are those of the source. The rule behind the calls is not given here.

Frizzled-1 (Homo sapiens), sequence (Q9UP38 70-647 limits assumed): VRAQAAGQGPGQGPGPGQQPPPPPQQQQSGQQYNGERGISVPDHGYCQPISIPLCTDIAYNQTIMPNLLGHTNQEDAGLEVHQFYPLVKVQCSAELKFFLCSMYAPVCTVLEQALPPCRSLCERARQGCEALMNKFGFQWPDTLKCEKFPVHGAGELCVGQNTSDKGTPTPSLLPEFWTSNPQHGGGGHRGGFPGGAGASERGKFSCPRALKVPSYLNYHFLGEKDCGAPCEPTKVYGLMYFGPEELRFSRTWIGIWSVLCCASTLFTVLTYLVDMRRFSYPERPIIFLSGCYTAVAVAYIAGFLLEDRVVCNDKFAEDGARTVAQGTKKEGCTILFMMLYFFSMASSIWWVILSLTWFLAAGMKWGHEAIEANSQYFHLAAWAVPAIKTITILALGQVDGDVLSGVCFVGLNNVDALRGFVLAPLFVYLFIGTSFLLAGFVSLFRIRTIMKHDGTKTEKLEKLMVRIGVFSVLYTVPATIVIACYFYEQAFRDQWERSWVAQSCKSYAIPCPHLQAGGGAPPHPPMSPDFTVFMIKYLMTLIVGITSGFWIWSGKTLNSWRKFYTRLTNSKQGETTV

As for `O=[N+]([O-])c1ccc(-c2nnc(-c3cc(Cl)ccc3O)[nH]2)cc1`, the score in experiment [1] was determined as 4. For the same compound, the 50% inhibitory concentration (IC50) (in general, the concentration at which inhibition is half-maximal) in experiment [2] came to 1410 nM. Further, the inhibition (usually the percentage by which the read-out fell short of the control) in experiment [3] stood at 75%; in [4], 59%; in [5], 2%; in [6] it was 38%; in [7] it was 20%; in experiment [8], 44%. Besides, the inhibition in experiment [9] was 67%; in experiment [10], 2%; in experiment [11], 38%; in [12], 70%.
Consider `O=[N+]([O-])c1ccc(-c2nnc(-c3cc(Cl)ccc3O)[nH]2)c(Cl)c1`, for which the score in [1] amounted to 5. For the same compound, the 50% inhibitory concentration (IC50) in experiment [2] worked out at 1840 nM. For the same compound, the inhibition in [3] was determined as 68%; in experiment [4] it was 34%; in [5], 3%; in experiment [6], 38%; in experiment [7], 22%; in experiment [8], 47%. Further, the inhibition in experiment [9] was found to be 69%; in [10] it was 4%; in experiment [11], 43%; in [12] it was 57%.
The compound `O=C(NC(=O)c1cc(Cl)ccc1O)c1ccc([N+](=O)[O-])cc1` yielded a score in experiment [1] of 0. The Activity in [13] stood at 153%.
With `Oc1ccc(Cl)cc1-c1nnc(-c2ccccc2)[nH]1`, the score in experiment [1] came to 0. The same compound registered a 50% inhibitory concentration (IC50) in experiment [2] of 4020 nM. The inhibition entry in experiment [14], in [15], in [16], in experiment [17] and in experiment [18] was “Active” in each case.
For the compound `Oc1ccc(Cl)cc1-c1nnc(-c2ccc(F)cc2)[nH]1`, in experiment [1], the score turned out to be 1. In addition, in experiment [2], it took 1910 nM to reach half-maximal inhibition (IC50).
Regarding `O=C(NCc1ccc([N+](=O)[O-])cc1)c1cc(Cl)ccc1O`, in experiment [1], the score turned out to be 0. The inhibition in experiment [19] stood at 43%; in experiment [20], 3%.
Turning to `COc1ccc(-c2nnc(-c3cc(Cl)ccc3O)[nH]2)cc1`, the score in [1] was 0. Further, the inhibition in [19] worked out at 60%; in experiment [20], 14%.
As for `O=C(Nc1ccc([N+](=O)[O-])cc1Cl)c1cc(Cl)ccc1O` [NICLOSAMIDE], the score in experiment [1] was determined as 5. For the same compound, in experiment [2], half-maximal inhibition (IC50) was put at 340 nM. In addition, the inhibition amounted to 35% in [3]; 46% in [4]; 1% in experiment [5]; 44% in experiment [6]; 28% in experiment [7]; 29% in [8]. Further, the inhibition is 74% in [9], 3% in [10], 41% in experiment [11] and 45% in experiment [12].
In the case of `Oc1ccc(Cl)cc1-c1nnc(-c2ccc(C(F)(F)F)cc2)[nH]1`, in [1], the score was found to be 2. Further, the IC50 in experiment [2] is 2880 nM. Also, the inhibition came to 68% in experiment [3]; 6% in experiment [4]; 3% in experiment [5]; 44% in [6]; 17% in experiment [7]; 58% in experiment [8]. Besides, the inhibition stood at 72% in experiment [9], 2% in experiment [10], 56% in [11] and 76% in [12].

These data come from ChEMBL document CHEMBL4371061, “Identification of novel triazole inhibitors of Wnt/β-catenin signaling based on the Niclosamide chemotype” (Bioorg Med Chem Lett, 2019).
